Source: PubChem (several laboratories)
PP1 counter – PP1-alpha (human) inhibition in PP5 counter-screen. purified PP1alpha, OMFP fluorescence. AID 2235. inhibition, % at 6.7 µM. actives 0.9% (n = 320,000);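 active = inhibition above the mean inhibition of all tested compounds plus 3 SD, computed separately for each screening campaign, cut at about 15% in these data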
PP5 inh – PP5 (human) phosphatase inhibition; P53041; purified PP5c, OMFP substrate fluorescence; inhibition, % at 6.7 µM; actives 0.18% (n = 320,000);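 active = inhibition above the campaign's mean inhibition across all tested compounds plus 3 SD, cut at about 9.5% in these data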;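 also: 0% = DMSO only and 100% = 100 µM cantharidin control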
TDP2 inh – TDP2 (human) inhibition, absorbance primary screen | O95551 | actives 0.34% (n = 370,000) | AID 720702 | recombinant TDP2, T5PNP hydrolysis, p-nitrophenol absorbance 415 nm | inhibition, % at 12.8 µM;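 active = inhibition above the mean of all tested compounds plus 3 SD, set per campaign, cut at about 25% in these data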;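 also: 0% = DMSO with enzyme and 100% = buffer with substrate but no TDP2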
Target sequence (O95551 whole entry, looked up): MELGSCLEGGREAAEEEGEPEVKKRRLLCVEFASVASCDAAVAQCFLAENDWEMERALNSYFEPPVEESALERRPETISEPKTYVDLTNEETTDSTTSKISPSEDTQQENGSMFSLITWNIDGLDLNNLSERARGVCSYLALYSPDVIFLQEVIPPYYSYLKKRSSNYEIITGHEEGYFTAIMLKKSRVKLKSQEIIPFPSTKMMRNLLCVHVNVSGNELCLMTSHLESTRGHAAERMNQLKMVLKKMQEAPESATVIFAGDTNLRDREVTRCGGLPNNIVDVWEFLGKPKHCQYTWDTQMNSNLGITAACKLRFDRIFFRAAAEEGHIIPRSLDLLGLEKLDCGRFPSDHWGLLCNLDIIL
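Assay system: Recombinant human TDP2 | Quantity: 120 nM TDP2 per well | Incubation: 2 h at 37 °C | Signal: Epi absorbance | Evaluation: Percent inhibition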
GSTO1 counter – blocks human GSTO1 in RBBP9 counter-screen. actives 1.1% (n = 300,000). recombinant GSTO1, activity-based probe fluorescence polarization. AID 1974. P78417. inhibition, % at 5.96 µM;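 active = inhibition above the campaign mean inhibition plus 3 SD, cut at about 35% in these data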;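 also: 0% = GSTO1-1 with DMSO and 100% = wells lacking GSTO1-1 enzyme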
Target sequence (P78417 whole entry, looked up): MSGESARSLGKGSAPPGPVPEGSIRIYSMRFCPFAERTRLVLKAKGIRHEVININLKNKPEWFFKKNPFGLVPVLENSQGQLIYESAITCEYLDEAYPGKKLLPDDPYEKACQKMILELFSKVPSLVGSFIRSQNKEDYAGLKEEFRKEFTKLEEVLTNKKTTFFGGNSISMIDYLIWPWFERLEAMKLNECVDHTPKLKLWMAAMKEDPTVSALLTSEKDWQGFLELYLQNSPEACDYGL
Apaf1 inhib – human Apaf-1 inhibition; actives 0.71% (n = 330,000); O14727; inhibition, % at 20 µM; reconstituted apoptosome caspase-3 activity, DEVD-Rh110 fluorescence; active = inhibition of at least 40% at 20 µM;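 also: plate controls were DMSO wells for no effect and DEVD-CHO caspase inhibitor wells for full effect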
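Assay system – apoptosome proteins · Medium – Hepes buffer, pH 7.5 · Also added – cytochrome c with DEVD-Rh110 · Timing – 30 min compound preincubation, 50 min activation, room temperature · Detection – Rh110 fluorescence, excitation 480 nm, emission 540 nm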
PP1 inh confirm – human PP1 phosphatase inhibition, confirmation. shares compounds with PP1 counter. purified PP1alpha, OMFP substrate fluorescence. inhibition, % at 6.7 µM. actives 52% (n = 1,900). AID 2358;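 active = mean PP1 inhibition above a set limit taken from the earlier primary screen, cut at about 15% in these data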
PP5 counter – inhibits human PP5 phosphatase in PP1 counter-screen; shares compounds with PP1 counter; purified PP5c, OMFP fluorescence; inhibition, % at 6.7 µM; actives 4% (n = 1,900);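 active = mean PP5 inhibition over triplicate wells above about 9.5% taken from the earlier PP1 screen, limit read from the data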
The depositor's hits bear a star; x = not tested or not shown. Shown are actives, neighbours in structure and some others; about 2.1% of the full set was active somewhere.

SMILES	PP1 counter	PP5 inh	TDP2 inh	GSTO1 counter	Apaf1 inhib	PP1 inh confirm	PP5 counter
CCOC(=O)c1sc2nc(OCc3cccnc3)cc(C)c2c1N	x	x	-4.5	x	x	x	x
CC(C)(C)c1ccc(-c2nnc(SCC(=O)Nc3ccc4c(c3)OCCO4)n2-c2ccc(Cl)cc2)cc1	x	x	-3.1	x	x	x	x
COCCNC(=O)CN(CCc1ccccc1)S(=O)(=O)c1ccc(Br)cc1	32.6*	3.0	-16.7	4.7	1.2	-0.7	-1.1
Cc1c(C(=O)N/N=C/c2ccccc2Cl)[nH][nH]c1=O	x	x	0.5	x	x	x	x
O=C(CSc1nc2ccc(Nc3nc(N4CCCC4)nc(N4CCCC4)n3)cc2s1)NCc1ccco1	18.9*	-0.4	-8.8	-5.1	11.7	5.4	2.3
CC(C)(O)c1ccccc1CC[C@@H](SCC1(CC(=O)O)CC1)c1cccc(/C=C/c2ccc3ccc(Cl)cc3n2)c1	35.0*	1.1	x	-21.8	15.4	43.5*	-2.2
Nc1sc(-c2ccccc2)cc1C(=O)N1CCNCC1	x	x	2.6	x	x	x	x
CCc1cccc(NC(=O)c2ccc(Cn3c(=O)[nH]c4ccsc4c3=O)cc2)c1	18.1*	1.9	2.9	-0.2	-5.4	12.8	-0.1
COc1cc2ccccc2cc1C(=O)Nc1ccc2oc(=O)ccc2c1	24.5*	-0.6	5.2	4.8	0.7	10.9	-6.0
COC1=C(Nc2ccc(OC)cc2)C(=O)C(OC)=C(Nc2ccc(OC)cc2)C1=O	x	x	2.8	x	x	x	x
O=C(O)CCC(=O)N1N=C(c2c(-c3ccccc3)c3cc(Cl)ccc3[nH]c2=O)CC1c1ccco1 (centres undefined)	3.2	1.8	11.1	-5.3	10.0	x	x
Cc1ccc(NC(=O)c2sc3nc4c(c(-c5ccco5)c3c2N)CCC4)cc1	-0.4	4.3	-6.1	6.8	25.5	x	x
O=C(NC1CCCC1)N1CCC(c2nc3ccc(Cl)cc3[nH]2)CC1	x	x	8.1	x	x	x	x
CC(=O)N1CCN(C2=Nc3ccccc3Sc3ccccc32)CC1	x	x	3.6	x	x	x	x
Cc1cc(N2C(=O)C(O)=C(C(=O)c3cc4ccccc4o3)C2c2ccc([N+](=O)[O-])cc2)no1 (centres undefined)	30.1*	2.2	0.0	-56.9	-0.4	16.2*	-2.5
CCc1ccc2nc(N3C(=O)C(O)=C(C(=O)c4ccco4)C3c3cccs3)sc2c1 (centres undefined)	28.7*	4.2	x	-25.8	22.7	24.2*	1.0
COc1ccc(C(=O)CSc2nnc(-c3ccco3)c(-c3ccco3)n2)cc1	x	x	11.4	x	x	x	x
CC1=C(C(=O)Nc2ccccc2)C(c2ccco2)C(C#N)=C(SCc2ccccc2)N1 (centres undefined)	22.9*	3.0	x	-23.1	13.3	0.3	-5.9
COC(=O)C1=C(CSc2nc3c(cc2C#N)CN(C)CC3)OC(N)=C(C#N)C1c1ccccc1F (centres undefined)	18.4*	3.3	x	26.9	26.8	5.4	3.9
Cc1ccc(S(=O)(=O)NCC2COc3ccccc3O2)cc1 (centres undefined)	-6.1	2.2	-7.0	9.5	-4.6	x	x
O=[N+]([O-])c1cc(CN2CCN(c3ccccc3)CC2)c(O)c2ncccc12	19.1*	3.2	-9.4	-1.6	32.4	29.1*	1.3
CCOc1ccc(NC(=O)CC2Nc3ccccc3NC2=O)cc1 (centres undefined)	-0.5	0.4	15.2	-4.6	-3.8	x	x
Cc1cc(C)nc(SCC(=O)c2ccc(F)c(C)c2)n1	43.3*	0.5	3.7	7.2	-1.3	-3.2	-3.9
CO[C@@H]1[C@H](O)CC[C@]2(O)CN(c3ccccc3)[C@](C)([C@H](O)CC=C(C)C)[C@@H]12	x	x	0.4	x	x	x	x
CCC(=O)Nc1ccc2c(c1)C(=O)N(C)[C@@H]1CC[C@@H](CC(=O)OC)O[C@H]1CO2	x	x	-9.9	x	x	x	x
SMILES	PP1 counter	PP5 inh	TDP2 inh	GSTO1 counter	Apaf1 inhib	PP1 inh confirm	PP5 counter
Cc1ccc(C(=O)Nc2nc(-c3ccccn3)cs2)o1	23.4*	0.3	18.9	16.7	-22.7	12.9	-1.7
O=C(NCCN1CCN(c2ccccc2)CC1)c1cccn2c(=O)c3ccccc3nc12	0.6	2.9	4.0	-1.7	26.6	x	x
O=C(NNC(=O)c1ccccc1F)c1ccc(NS(=O)(=O)c2ccc(F)cc2)cc1	x	x	12.7	x	-2.7	x	x
COc1ccc(S(=O)(=O)NCC(=O)N2CCN(c3ccccn3)CC2)c(OC)c1	x	x	8.1	x	x	x	x
O=C1CC(=C(c2ccccc2)c2ccccc2)C(=O)N1CCCCN1CCN(c2cccc(Cl)c2)CC1	25.0*	4.6	-16.4	5.6	13.9	3.5	-1.9
CCCCCN1CCCCC(NC(=O)c2cccc(F)c2)C1=O (centres undefined)	x	x	5.8	x	x	x	x
O=C(CCN1C(=O)/C(=C\C=C\c2ccccc2)SC1=S)Nc1ccc(C(=O)O)cc1	5.5	2.4	8.7	-11.2	19.4	x	x
Cc1nn(CC(=O)Nc2ccc3c(c2)nc2n3CCN(C3CCCCC3)C2)c(=O)c2ccccc12	20.1*	2.6	5.2	17.1	-19.5	6.3	-0.5
CC(=O)C1=C(O)C(=O)N(c2cc(C(C)(C)C)on2)C1c1ccc(Br)cc1 (centres undefined)	19.6*	0.9	-16.8	-7.5	10.4	21.6*	-1.5
COC(=O)[C@]12C[C@H](CC(=O)N3CCSCC3)C(=O)N(Cc3ccc(Cl)cc3Cl)C1=C[C@H](C1CCCC1)O[C@@H]2C	x	x	1.1	x	x	x	x
COC[C@H]1O[C@]2(c3ccccc3)CO[C@H]1[C@@H](/C=C/c1ccccc1)C2	x	x	-1.1	x	x	x	x
NC(=O)CC(NC(=O)c1ccc(Br)cc1)c1ccc(N2CCC(Cc3ccccc3)CC2)c([N+](=O)[O-])c1 (centres undefined)	19.8*	-1.2	-13.7	0.2	12.4	11.0	-2.3
Cc1ccc(CSc2nnc(-c3cc(-c4ccc(F)cc4)n[nH]3)n2N)cc1	x	x	5.7	x	x	x	x
CCCNC(=O)Cn1c(=O)/c(=C/c2ccc(-c3cccc([N+](=O)[O-])c3)o2)s/c1=C\C(=O)C(C)(C)C	x	x	-5.8	x	x	x	x
O=C(Cc1csc(NC(=O)Nc2ccc(Cl)cc2)n1)NC1CCCC1	24.3*	3.9	-1.7	-3.0	17.5	18.9*	-2.7
Cc1ccc(OCCn2c(CCNC(=O)c3ccc(F)cc3F)nc3ccccc32)cc1	x	x	0.2	x	x	x	x
COc1ccc(Cc2nnc(NC(=O)Nc3cccc(OC)c3)s2)cc1	18.3*	-1.0	-5.9	-5.3	3.0	15.4*	-2.7
Cc1ccc(NC(=O)C(OC(=O)c2ccc(C=O)cc2)c2ccccc2)cc1Cl (centres undefined)	21.5*	2.1	x	-28.5	5.5	12.5	-3.4
CCCCN(C)S(=O)(=O)c1ccc(C(=O)N(CCN(C)C)c2nc3ccc(C)cc3s2)cc1	-3.7	-0.5	2.6	3.6	-2.4	x	x
